Reference: ChEMBL document CHEMBL1127464, “Inhibitors of HIV-1 proteinase containing 2-heterosubstituted 4-amino-3-hydroxy-5-phenylpentanoic acid: synthesis, enzyme inhibition, and antiviral activity” (J Med Chem, 1994)
Each block holds one molecule with its values, some of them ahead of it.

Columns and labels:
[1] = target: Human immunodeficiency virus type 1 protease (Human immunodeficiency virus 1, UniProt Q72874); assay: Inhibitory constant against HIV-1 protease
Summary of the method: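 HIV-1 proteinase expressed in E. coli JM 105 and purified to homogeneity. Initial rates were taken from the absorbance decrease at 298 nm. IC50 came from a fit of the initial velocities. Ki was derived from IC50 accounting for enzyme, substrate and Km. Mean of two determinations.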

[2] = test system: Human immunodeficiency virus 1; assay: Antiviral activity by observing cytopathic effect induced by HIV-1 strain IIIB in de novo infected MT-4 cells; format: functional, organism-based; conditions: Human immunodeficiency virus 1, MT4

Compound: CC(C)[C@H](NC(=O)OCc1ccccc1)C(=O)N[C@@H](Cc1ccccc1)[C@@H](O)[C@@H](NC1CCCCC1)C(=O)N[C@H](C(=O)NCc1ccccc1)C(C)C
Ki [1]: 33.5 nM
IC50 [2]: 940 nM

Compound: CC(C)[C@H](NC(=O)[C@H](NCc1ccccc1)[C@H](O)[C@H](Cc1ccccc1)NC(=O)[C@H](CC(N)=O)NC(=O)OCc1ccccc1)C(=O)NCc1ccccc1
Ki [1]: 10.4 nM
IC50 [2]: 1010 nM

Compound: CCCCN[C@@H](C(=O)N[C@H](C(=O)NCc1ccccc1)C(C)C)[C@H](O)[C@H](Cc1ccccc1)NC(=O)[C@@H](NC(=O)OCc1ccccc1)C(C)C
Ki [1]: 23 nM
IC50 [2]: > 3000 nM

Compound: CC(C)[C@H](NC(=O)OCc1ccccc1)C(=O)N[C@@H](Cc1ccccc1)[C@@H](O)[C@@H](SCc1ccccc1)C(=O)N[C@H](C(=O)NCc1ccccc1)C(C)C
Ki [1]: 10 nM
IC50 [2]: 330 nM

Compound: CC(C)[C@H](NC(=O)OCc1ccccc1)C(=O)N[C@@H](Cc1ccccc1)[C@@H](O)[C@@H](NCc1cccc2ccccc12)C(=O)N[C@H](C(=O)NCc1ccccc1)C(C)C
Ki [1]: 26 nM
IC50 [2]: > 3000 nM

Compound: CC(C)[C@H](NC(=O)[C@H](NCc1ccccc1)[C@H](O)[C@H](Cc1ccccc1)NC(=O)[C@H](C)NC(=O)OCc1ccccc1)C(=O)NCc1ccccc1
Ki [1]: 34 nM
IC50 [2]: > 3000 nM

Ki [1]: 8.3 nM
IC50 [2]: > 3000 nM
Compound: CC[C@@H](C)[C@H](NC(=O)OCc1ccccc1)C(=O)N[C@@H](Cc1ccccc1)[C@@H](O)[C@@H](NCc1ccccc1)C(=O)N[C@H](C(=O)NCc1ccccc1)C(C)C

Compound: CC(C)C[C@H](NC(=O)[C@H](NCc1ccccc1)[C@H](O)[C@H](Cc1ccccc1)NC(=O)[C@@H](NC(=O)OCc1ccccc1)C(C)C)C(=O)NCc1ccccc1
Ki [1]: 44 nM
IC50 [2]: > 3000 nM

Compound: CC(C)[C@H](NC(=O)OCc1ccccn1)C(=O)N[C@@H](Cc1ccccc1)[C@@H](O)[C@@H](NCc1ccccc1)C(=O)N[C@H](C(=O)NCc1ccccc1)C(C)C
Ki [1]: 8.6 nM
IC50 [2]: 350 nM

Compound: CC(C)[C@H](NC(=O)[C@H](NCc1ccccc1)[C@H](O)[C@H](Cc1ccccc1)NC(=O)[C@H](Cc1c[nH]c2ccccc12)NC(=O)OCc1ccccc1)C(=O)NCc1ccccc1
Ki [1]: 200 nM
IC50 [2]: > 3000 nM

Compound: CC(C)[C@H](NC(=O)OCc1ccccc1)C(=O)N[C@@H](Cc1ccccc1)[C@@H](O)[C@@H](NCc1ccc(Cl)cc1)C(=O)N[C@H](C(=O)NCc1ccccc1)C(C)C
Ki [1]: 17 nM
IC50 [2]: 400 nM

Compound: CC(C)[C@H](NC(=O)OCc1ccccc1)C(=O)N[C@@H](Cc1ccccc1)[C@@H](O)[C@@H](NCc1ccccc1)C(=O)N[C@H](C(=O)NCc1ccccn1)C(C)C
Ki [1]: 12 nM
IC50 [2]: 1140 nM

Ki [1]: 20 nM
Compound: CC(C)[C@H](NC(=O)OCc1ccccc1)C(=O)N[C@@H](Cc1ccccc1)[C@@H](O)[C@@H](NCc1ccccc1)C(=O)N[C@@H](C(=O)NCc1ccccc1)C(C)(C)C.CC(C)[C@H](NC(=O)OCc1ccccc1)C(=O)N[C@@H](Cc1ccccc1)[C@@H](O)[C@@H](NCc1ccccc1)C(=O)N[C@H](C(=O)NCc1ccccc1)C(C)(C)C (stereo in doubt; 32(5:1))

Ki [1]: > 3000 nM
IC50 [2]: > 3000 nM
Compound: CC(C)[C@H](NC(=O)OCc1ccccc1)C(=O)N[C@@H](Cc1ccccc1)[C@@H](O)[C@@H](NCc1ccccc1)C(=O)N[C@@H](C(=O)NCc1ccccc1)C(C)(C)C.CC(C)[C@H](NC(=O)OCc1ccccc1)C(=O)N[C@@H](Cc1ccccc1)[C@@H](O)[C@@H](NCc1ccccc1)C(=O)N[C@H](C(=O)NCc1ccccc1)C(C)(C)C (stereo in doubt; 33(4:1))

Compound: CC(C)[C@H](NC(=O)OCc1ccccc1)C(=O)N[C@@H](Cc1ccccc1)[C@@H](O)[C@@H](NCCc1c[nH]c2ccccc12)C(=O)N[C@H](C(=O)NCc1ccccc1)C(C)C
Ki [1]: 61 nM
IC50 [2]: > 3000 nM

Compound: CC(C)[C@H](NC(=O)OCc1ccccc1)C(=O)N[C@@H](Cc1ccccc1)[C@@H](O)[C@@H](NCc1ccc(Br)cc1)C(=O)N[C@H](C(=O)NCc1ccccc1)C(C)C
Ki [1]: 23 nM
IC50 [2]: 350 nM

Compound: CC(C)[C@H](NC(=O)OCc1ccccc1)C(=O)N[C@@H](Cc1ccccc1)[C@@H](O)[C@@H](NCc1ccccc1)C(=O)N[C@@H](CC(N)=O)C(=O)NCc1ccccc1
Ki [1]: 42 nM
IC50 [2]: > 3000 nM

Compound: CC(C)[C@H](NC(=O)OCc1ccccc1)C(=O)N[C@@H](Cc1ccccc1)[C@@H](O)[C@@H](Nc1ccc(-c2ccccc2)cc1)C(=O)N[C@H](C(=O)NCc1ccccc1)C(C)C
Ki [1]: 59 nM
IC50 [2]: > 3000 nM

Compound: CC(C)[C@H](NC(=O)c1ccc2ccccc2n1)C(=O)N[C@@H](Cc1ccccc1)[C@@H](O)[C@@H](NCc1ccccc1)C(=O)N[C@H](C(=O)NCc1ccccc1)C(C)C
Ki [1]: 10.2 nM
IC50 [2]: 1610 nM

Compound: CC(C)[C@H](NC(=O)OCc1ccccc1)C(=O)N[C@@H](Cc1ccccc1)[C@@H](O)[C@@H](NCCc1ccccn1)C(=O)N[C@H](C(=O)NCc1ccccc1)C(C)C
Ki [1]: 200 nM
IC50 [2]: > 3000 nM

Ki [1]: > 3000 nM
IC50 [2]: > 3000 nM
Compound: CC[C@H](C)[C@H](NC(=O)[C@H](NCc1ccccc1)[C@H](O)[C@H](Cc1ccccc1)NC(=O)[C@@H](NC(=O)OCc1ccccc1)C(C)C)C(=O)NCc1ccccc1

Compound: CC(C)[C@H](NC(=O)OCc1ccccc1)C(=O)N[C@@H](Cc1ccccc1)[C@@H](O)[C@@H](NCc1ccc(Cl)cc1)C(=O)N[C@H](C(=O)NCc1nc2ccccc2[nH]1)C(C)C
Ki [1]: 6.1 nM
IC50 [2]: 120 nM

Compound: CC(C)[C@H](NC(=O)[C@H](NCc1ccccc1)[C@H](O)[C@H](Cc1ccccc1)NC(=O)[C@H](Cc1cnc[nH]1)NC(=O)OCc1ccccc1)C(=O)NCc1ccccc1
Ki [1]: 29 nM
IC50 [2]: > 3000 nM

Compound: CC(C)[C@H](NC(=O)OCc1ccccc1)C(=O)N[C@@H](Cc1ccccc1)[C@@H](O)[C@@H](NCc1ccccc1)C(=O)N[C@H](C(=O)NCCc1c[nH]c2ccccc12)C(C)C
Ki [1]: 10.6 nM
IC50 [2]: > 3000 nM

Compound: CC(C)[C@H](NC(=O)[C@H](NCc1ccccc1)[C@H](O)[C@H](Cc1ccccc1)NC(=O)[C@@H](NC(=O)OCc1ccccc1)c1ccccc1)C(=O)NCc1ccccc1
Ki [1]: 51 nM
IC50 [2]: > 3000 nM

Compound: CC(C)[C@H](NC(=O)OCc1ccccc1)C(=O)N[C@@H](Cc1ccccc1)[C@@H](O)[C@@H](Nc1ccccc1)C(=O)N[C@H](C(=O)NCc1ccccc1)C(C)C
Ki [1]: 6.9 nM
IC50 [2]: 1340 nM

Compound: CC(C)[C@H](NC(=O)[C@H](NCc1ccccc1)[C@H](O)[C@H](Cc1ccccc1)NC(=O)[C@H](CO)NC(=O)OCc1ccccc1)C(=O)NCc1ccccc1
Ki [1]: 153 nM
IC50 [2]: 2500 nM

Compound: CC(C)[C@H](NC(=O)OCc1ccccc1)C(=O)N[C@@H](Cc1ccccc1)[C@@H](O)[C@@H](NCc1ccccc1)C(=O)N[C@H](C(=O)OCc1nc2ccccc2[nH]1)C(C)C
Ki [1]: 29 nM
IC50 [2]: > 3000 nM

Compound: CC[C@H](NC(=O)OCc1ccccc1)C(=O)N[C@@H](Cc1ccccc1)[C@@H](O)[C@@H](NCc1ccccc1)C(=O)N[C@H](C(=O)NCc1ccccc1)C(C)C
Ki [1]: 17.1 nM
IC50 [2]: 2000 nM

Compound: CC(C)[C@H](NC(=O)[C@H](NCc1ccccc1)[C@H](O)[C@H](Cc1ccccc1)NC(=O)[C@@H](NC(=O)N(C)Cc1nc2ccccc2[nH]1)C(C)C)C(=O)NCc1ccccc1
Ki [1]: 10.2 nM
IC50 [2]: 270 nM

Compound: CC(C)[C@H](NC(=O)OC(C)(C)C)C(=O)N[C@@H](Cc1ccccc1)[C@@H](O)[C@@H](NCc1ccccc1)C(=O)N[C@H](C(=O)NCc1ccccc1)C(C)C
Ki [1]: 215 nM
IC50 [2]: > 3000 nM

Compound: CC(C)[C@H](NC(=O)CCc1nc2ccccc2[nH]1)C(=O)N[C@@H](Cc1ccccc1)[C@@H](O)[C@@H](NCc1ccccc1)C(=O)N[C@H](C(=O)NCc1ccccc1)C(C)C
Ki [1]: 9.9 nM
IC50 [2]: 180 nM

Compound: CCOC(=O)[C@@H](NC(=O)[C@H](NCc1ccccc1)[C@H](O)[C@H](Cc1ccccc1)NC(=O)[C@@H](NC(=O)OCc1ccccc1)C(C)C)C(C)C
Ki [1]: 1200 nM
IC50 [2]: > 3000 nM

Compound: CC(C)C[C@H](NC(=O)OCc1ccccc1)C(=O)N[C@@H](Cc1ccccc1)[C@@H](O)[C@@H](NCc1ccccc1)C(=O)N[C@H](C(=O)NCc1ccccc1)C(C)C
Ki [1]: 65 nM
IC50 [2]: > 3000 nM

Ki [1]: 45 nM
IC50 [2]: 2000 nM
Compound: CC(C)[C@H](NC(=O)[C@H](NCc1ccccc1)[C@H](O)[C@H](Cc1ccccc1)NC(=O)[C@H](CCC(N)=O)NC(=O)OCc1ccccc1)C(=O)NCc1ccccc1

Compound: CC(C)[C@H](NC(=O)OCc1ccccc1)C(=O)N[C@@H](Cc1ccccc1)[C@@H](O)[C@@H](NCc1ccccc1)C(=O)N[C@H](C(=O)NCc1nc2ccccc2[nH]1)C(C)C
Ki [1]: 13 nM
IC50 [2]: 140 nM

Compound: CC(C)[C@H](NC(=O)CCCCCN)C(=O)N[C@@H](Cc1ccccc1)[C@@H](O)[C@@H](NCc1ccccc1)C(=O)N[C@H](C(=O)NCc1ccccc1)C(C)C
Ki [1]: 33 nM
IC50 [2]: > 3000 nM

Compound: CC(C)[C@H](NC(=O)OCc1ccccc1)C(=O)N[C@@H](Cc1ccccc1)[C@@H](O)[C@@H](NCCc1ccccc1)C(=O)N[C@H](C(=O)NCc1ccccc1)C(C)C
Ki [1]: 34 nM
IC50 [2]: > 3000 nM

Compound: CC(C)[C@H](NC(=O)OCc1ccccc1)C(=O)N[C@@H](Cc1ccccc1)[C@@H](O)[C@@H](NCc1ccccc1)C(=O)N[C@H](C(=O)NC(C)(C)C)C(C)C
Ki [1]: 72 nM
IC50 [2]: > 3000 nM
